Data: article PMC9977173 (Science Advances, 2023)
Where a SMILES comes first, the peptide text is derived from it. Bridges are numbered along the chain shown (N, C = ends). Roman numbers before positions name the chains, in order. The star is where a group is joined. X1 = O=C(Cn1cc(CCCC(=O)*)nn1)NC(COCc1cn(CCO[C@H]2O[C@H](CO)[C@@H](O)[C@H](O)[C@@H]2O)nn1)(COCc1cn(CCO[C@H]2O[C@H](CO)[C@@H](O)[C@H](O)[C@@H]2O)nn1)COCc1cn(CCO[C@H]2O[C@H](CO)[C@@H](O)[C@H](O)[C@@H]2O)nn1

Assays:
[1] = system: MB49-Luc orthotopic bladder cancer; conditions: mouse, in vivo
[2] = Secondary structure by CD and FTIR; assay type: physicochemical; conditions: CD: 10 μM, deionized water, 25°C, 1 hour; FTIR: 100 μM, distilled water, 60 min
Outline: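 For CD, test compound (10 µM) was dissolved in deionized water at 25°C for 1 h and scanned at 500 nm/min with 0.5 nm resolution, with solvent background subtracted. For FTIR, samples were freshly prepared at 100 µM in distilled water for 60 min, dried on calcium fluoride tablets and recorded.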

CD206 [3] = biological target: T1, CD206 (Homo sapiens, UniProt P22897); test: Microscale thermophoresis binding to CD206; conditions: Kd 3.48 μM versus mannose ~1000 μM
EJ cells (CXCR4) = test: CLSM imaging of bsGP; assay type: cell-based, human
RAW264.7 cells [4] = test: CLSM imaging of bsGP; assay type: cell-based; conditions: Cy-labeled bsGP
EJ cells [5] = test: SEM of nanofibrils on EJ cell surface; assay type: cell-based, human; conditions: 50 μM, 12 and 24 hours
Outline: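 EJ cells (1 × 10⁵ per well) were seeded on silicon wafers and cultured 12 h. Saline or test compound (50 µM) was then added for a further 12 and 24 h. The cell surface was examined by scanning electron microscopy.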

EJ cells [6] = test: Cell viability; assay type: cell-based, human; conditions: 50 μM, 24 hours, CCK-8; n = 3
Outline: (§1)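 Cells were seeded at 5 × 10⁴ per well in RPMI 1640 and cultured overnight at 37°C, 5% CO₂. Test compound was added at 10, 20, 50, 100, 200 or 500 µM for 24 h, then CCK-8 for 2 h at 37°C. Absorbance was read at 450 nm against a 690 nm reference. Viability = (A_s − A_b)/(A_c − A_b) × 100% versus saline-treated wells. Run in triplicate.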

RAW264.7 cells [7] = test: Cell viability; assay type: cell-based; conditions: 50 μM, 24 hours, CCK-8; n = 3
Outline: as §1

[8] = system: tumor tissue in orthotopic bladder cancer mice; test: Tumor penetration by immunofluorescence of frozen sections; assay type: in vivo, mouse; conditions: Cy-labeled bsGP; distance from vessels, compared with antibody
Outline: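 Orthotopic EJ xenograft nude mice with tumors of about 200 mm³ received saline or test compound (500 µM, 100 µl) by intravesical instillation. Frozen tumor sections were imaged by confocal microscopy.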

EJ cells [9] = test: Colony formation assay; assay type: cell-based, human; conditions: versus saline and PepCXCR4
Outline: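 EJ cells (200 per well) were grown in DMEM in six-well plates at 37°C, 5% CO₂ until visible colonies appeared. Colonies were rinsed twice with saline, fixed in 4% paraformaldehyde for 15 min and stained with Giemsa for 10 to 30 min. They were photographed and counted. Colony formation efficiency = clones/inoculated cells × 100%.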

EJ cells [10] = test: Transwell migration assay; assay type: cell-based, human; conditions: 50 μM, 24 hours; versus saline and PepCXCR4
Outline: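 EJ cells (1 × 10⁵) in 150 µl serum-free DMEM were placed in the upper Transwell chamber with saline or test compound (50 µM). Complete medium was in the lower chamber. After 24 h, non-migrated cells were swabbed away. Migrated cells were fixed in 4% paraformaldehyde, stained with 0.05% crystal violet for 10 min, photographed and counted.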

[11] = system: pErk and pAkt (CXCR4 downstream) in EJ cells; test: Western blot of Erk and Akt phosphorylation in EJ cells; assay type: cell-based, human; conditions: for phosphorylation of Erk and Akt: 50 μM, 24 hours
Outline: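 EJ cells were lysed in buffer with protease inhibitor and centrifuged 15 min; protein was measured by BCA. 30 µg protein was run on SDS-PAGE and transferred to PVDF. Membranes were blocked 1 to 2 h at room temperature in 5% nonfat milk, 0.1% Tween 20, 10 mM TBS. Primary antibody was applied overnight at 4°C, then secondary for 1 to 2 h at room temperature. Detection was by chemiluminescence.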

EJ xenograft tumor [12] = test: Antitumor efficiency in EJ xenograft mice; assay type: in vivo, mouse; conditions: 100 μl, intravenous; for tumor growth inhibition rate, EJ xenograft: 18 days, PepCXCR4 and bsGP 500 μM, plerixafor 100 μM
Outline: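 BALB/c nude mice (6 to 8 weeks, 16 to 18 g) received 5 × 10⁶ EJ cells in 100 µl s.c. in the right flank. Mice were randomised into groups of n = 6. Saline, test compound (500 µM, 100 µl) or plerixafor (100 µM, 100 µl) was given i.v. by tail vein once a day for five doses. Tumor volume was measured by calipers and body weight recorded every other day.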

[13] = system: pErk and pAkt in tumor tissues; test: Immunohistochemistry of pErk and pAkt in EJ tumor tissues; assay type: in vivo, mouse; conditions: EJ xenograft, versus saline
MB49-Luc tumor = test: Antitumor efficiency in MB49-Luc tumor-bearing mice; assay type: in vivo, mouse; conditions: 500 μM, 100 μl, five doses
orthotopic bladder tumor = assay type: in vivo, mouse; conditions: 500 μM, 100 μl, intravesical instillation
Outline: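 Once bladder tumor growth was confirmed, test compound (500 µM, 100 µl) was instilled intravesically and kept in the bladder for 60 min. Whole-body fluorescence was scanned with IVIS at 1, 4, 8, 12, 24, 48 and 72 h. The bladder was exteriorised and imaged ex vivo at 1 h after infusion.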

NF-κB in RAW264.7 cells = test: Western blot of NF-κB phosphorylation in RAW264.7 cells; assay type: cell-based; conditions: 50 μM, 24 hours; compared with mannose
NF-κB in tumor tissues = test: Western blot of NF-κB phosphorylation in tumor tissues; assay type: in vivo, mouse; conditions: 500 μM, 100 μl, every 2 days, five times; compared with mannose
[14] = system: M2-like (CD206) and M1-like (CD86) macrophages; test: Flow cytometry of TAM polarization in tumors; assay type: in vivo, mouse
[15] = system: TNF-α, IL-12, IL-10 and TGF-β; test: Intratumoral cytokines in homogenized tumor tissues; assay type: in vivo, mouse; conditions: versus saline and PepCXCR4
[16] = system: CD8^+ T cells and Tregs in tumor; test: Flow cytometry of tumor T cells; assay type: in vivo, mouse
[17] = system: CD86^+ and CD206^+ TAMs, CD4^+ and CD8^+ T cells; test: Multiplex immunofluorescence of whole tumor slices; assay type: in vivo, mouse; conditions: for CD4^+ T cells in whole tumor slice: saline 1.74%
[18] = system: CD86^+ and CD206^+ TAMs, CD4^+ and CD8^+ T cells proximal to CXCR4^+ tumor cells; test: Spatial distance of immune cells to CXCR4^+ tumor cells; assay type: in vivo, mouse
[19] = system: tumor fibrosis in MB49-Luc tumor; test: Tumor fibrosis; assay type: in vivo, mouse; conditions: versus saline and PepCXCR4
EJ xenograft tumor [20] = conditions: 500 μM, 100 μl, intravenous
CD206 [21] = biological target: T1, CD206; conditions: read-out: Kd of mannose; cited from earlier work
[22] = system: CXCR4 (breast and pancreatic cancer); conditions: cited from earlier work
[23] = MB49-Luc, C57BL/6, 500 μM, 100 μl, every other day, five times
[24] = immunofluorescence, versus saline

T1 sequence (P22897 19-1456, species assumed): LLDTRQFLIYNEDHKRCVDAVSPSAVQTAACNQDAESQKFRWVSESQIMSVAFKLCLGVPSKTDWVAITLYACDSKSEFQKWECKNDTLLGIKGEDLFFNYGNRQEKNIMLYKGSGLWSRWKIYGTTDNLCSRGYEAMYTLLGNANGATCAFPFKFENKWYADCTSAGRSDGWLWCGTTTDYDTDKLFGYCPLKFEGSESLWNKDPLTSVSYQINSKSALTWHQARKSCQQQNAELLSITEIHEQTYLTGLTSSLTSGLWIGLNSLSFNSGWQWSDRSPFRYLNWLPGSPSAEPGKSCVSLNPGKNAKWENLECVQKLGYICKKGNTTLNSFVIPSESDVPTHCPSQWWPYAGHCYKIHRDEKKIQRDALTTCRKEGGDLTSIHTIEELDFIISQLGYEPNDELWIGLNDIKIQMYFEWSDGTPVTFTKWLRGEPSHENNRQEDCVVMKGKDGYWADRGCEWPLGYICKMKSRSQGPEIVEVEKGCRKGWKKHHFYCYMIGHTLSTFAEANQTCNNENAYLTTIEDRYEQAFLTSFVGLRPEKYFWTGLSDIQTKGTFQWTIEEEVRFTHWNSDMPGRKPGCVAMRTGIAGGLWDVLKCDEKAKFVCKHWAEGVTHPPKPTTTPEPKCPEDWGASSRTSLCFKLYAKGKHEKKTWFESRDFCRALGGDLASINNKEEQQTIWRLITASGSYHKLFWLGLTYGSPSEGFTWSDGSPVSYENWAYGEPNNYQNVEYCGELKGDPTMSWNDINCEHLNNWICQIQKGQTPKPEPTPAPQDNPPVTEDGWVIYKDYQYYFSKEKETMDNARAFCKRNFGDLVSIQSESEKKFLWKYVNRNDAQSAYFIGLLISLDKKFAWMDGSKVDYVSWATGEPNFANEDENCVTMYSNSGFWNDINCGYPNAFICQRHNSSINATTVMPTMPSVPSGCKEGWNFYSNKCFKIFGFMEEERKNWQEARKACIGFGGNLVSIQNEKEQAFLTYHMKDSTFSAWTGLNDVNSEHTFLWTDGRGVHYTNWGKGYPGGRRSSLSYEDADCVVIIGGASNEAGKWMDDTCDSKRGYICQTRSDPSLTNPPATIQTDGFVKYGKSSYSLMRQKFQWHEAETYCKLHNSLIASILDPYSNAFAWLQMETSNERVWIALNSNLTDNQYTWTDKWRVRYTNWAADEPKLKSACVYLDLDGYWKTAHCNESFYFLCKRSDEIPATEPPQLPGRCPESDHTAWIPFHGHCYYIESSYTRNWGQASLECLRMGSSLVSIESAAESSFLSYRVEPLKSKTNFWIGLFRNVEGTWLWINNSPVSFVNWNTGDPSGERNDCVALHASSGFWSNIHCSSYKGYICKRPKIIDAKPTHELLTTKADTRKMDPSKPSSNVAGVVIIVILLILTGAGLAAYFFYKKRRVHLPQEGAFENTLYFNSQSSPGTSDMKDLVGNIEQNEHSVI

C[C@H]1c2cccc(O)c2C(=O)C2=C(O)[C@]3(O)C(=O)C(C(N)=O)=C(O)[C@@H](N(C)C)[C@@H]3[C@@H](O)[C@@H]21 [Dox, doxycycline]
recurrence rate [1]: 89%
survival rate at 60 days [1]: 11%

CC(C)C[C@H](NC(=O)[C@H](Cc1ccc(O)cc1)NC(=O)CNC(=O)[C@H](CC(C)C)NC(=O)[C@@H]1CCCN1C(=O)CCCc1cn(CC(=O)NC(COCc2cn(CCO[C@H]3O[C@H](CO)[C@@H](O)[C@H](O)[C@@H]3O)nn2)(COCc2cn(CCO[C@H]3O[C@H](CO)[C@@H](O)[C@H](O)[C@@H]3O)nn2)COCc2cn(CCO[C@H]3O[C@H](CO)[C@@H](O)[C@H](O)[C@@H]3O)nn2)nn1)C(=O)NCC(=O)NCCCC[C@H](NC(=O)[C@H](CCCCN)NC(=O)[C@H](CC(=O)O)NC(=O)[C@@H]1CCCN1C(=O)[C@H](CCCNC(=N)N)NC(=O)[C@H](Cc1c[nH]cn1)NC(=O)[C@H](Cc1c[nH]c2ccccc12)NC(=O)[C@H](CO)NC(=O)[C@H](C)NC(=O)CNC(=O)[C@@H](N)CC(C)C)C(=O)N[C@@H](CC(C)C)C(=O)N[C@H](C(=O)N[C@@H](Cc1ccccc1)C(=O)N[C@@H](Cc1ccccc1)C(=O)N[C@@H](C)C(=O)N[C@@H](CCC(=O)O)C(=O)N[C@@H](CS)C(=O)NCC(=O)O)C(C)C [bsGP] (I: H-LGASWHRPDKKLVFFAECG-OH / II: X1-PLGYLG; amide I:11-II:C; N-terminus and C-terminus assumed)
secondary structure [2]: random coil structure
affinity relative to mannose (CD206 [3]): about 300 fold
localization on EJ cells (EJ cells (CXCR4); Cy-labeled bsGP, 50 μM, pH 7.4, saline, 37°C, 15 min): observed on the cytomembrane of tumor cells (EJ)
colocalization with GFP-encoded CXCR4 (EJ cells (CXCR4); EJ cells transfected with GFP-encoded CXCR4): Overlapping green fluorescence (CXCR4) with red fluorescence (bsGP)
localization on RAW264.7 cells (RAW264.7 cells [4]): observed on the cytomembrane
nanofibrillar network on EJ cell surface (EJ cells [5]): presence of a nanofibrillar network
effect on viability of EJ cells (EJ cells [6]): no substantial impact
effect on viability of RAW264.7 cells (RAW264.7 cells [7]): no substantial impact
penetration in tumor tissue [8]: deep penetration capability
cell proliferation capacity (EJ cells [9]): substantially decreased
migration capacity (EJ cells [10]): evidently decreased
dose dependence of MAPK pathway suppression (pErk, pAkt) ([11]; 0, 20, 50 and 100 μM for 24 hours, 50 μM for 0, 24, 36, 48 hours): suppressed in a dose-dependent manner
phosphorylation of Erk and Akt [11]: strongly inhibited
body weight loss, EJ xenograft (EJ xenograft tumor [12]; 500 μM, five doses): no obvious loss of body weight
phosphorylation levels of Erk and Akt in tumor tissues [13]: strongly inhibited
body weight loss, MB49-Luc (MB49-Luc tumor): no obvious loss of body weight
fluorescence signal at the tumor site (orthotopic bladder tumor): evident fluorescence signals
NF-κB phosphorylation in RAW264.7 cells (NF-κB in RAW264.7 cells): effectively activated
NF-κB phosphorylation in tumor tissues (NF-κB in tumor tissues): effectively activated
increase of M1-like TAMs ([14]; from 14.2 to 25.4%): approximately 11.2%
decrease of M2-type macrophages ([14]; from 29.2 to 17.3%): approximately 11.9%
intratumoral secretion of IL-10 [15]: down-regulated
intratumoral secretion of IL-12 [15]: substantially up-regulated
intratumoral secretion of TGF-β [15]: down-regulated
intratumoral secretion of TNF-α [15]: substantially up-regulated
CD4^+Foxp3^+ Tregs ([16]; saline 8.58%): 6.80%
granzyme B^+CD8^+ T cells ([16]; saline 9.44%): 19.60%
proportion of CD45^+CD3^+CD8^+ T cells ([16]; saline 16.3%): 25.8%
CD4^+ T cells in whole tumor slice [17, 23]: 4.35%
CD206^+ M2-like TAMs in whole tumor slice ([17]; MB49-Luc, C57BL/6, 500 μM, 100 μl, every other day, five times, saline 20.94%): 13.0%
increase of CD86^+ M1-like TAMs ([17]; immunofluorescence): 2.3 fold
increase of CD4^+ T cells [17, 24]: 2.5 fold
increase of CD8^+ T cells [17, 24]: 2.6 fold
decrease of CD206^+ M2-like TAMs versus saline ([18]; 5- to 10-μm radius): 20%
number of CD86^+ M1-like TAMs near tumor cells ([18]; 5- to 10-μm radius): up to 6.22 × 10^4
CD4^+ T cell counts relative to saline ([18]; spatial distance 10 μm): 4.0 fold
CD8^+ T cell counts relative to saline ([18]; spatial distance 10 μm): 5.5 fold
CD86^+ counts relative to saline ([18]; spatial distance 10 μm (text: 5- to 10-μm radius)): 2.6 times
tumor fibrosis [19]: strongly inhibited
signal-to-noise ratio (EJ xenograft tumor [20]): 7.8 fold
time of highest tumor accumulation (EJ xenograft tumor [20]): 4 h
time to target tumor tissue (EJ xenograft tumor [20]): ≤ 1 h
tumor accumulation relative to PepCXCR4 (EJ xenograft tumor [20]; 4 hours): nearly fourfold
retention in tumor tissue (EJ xenograft tumor [20]; nanofiber formed in situ): up to 48 hours
recurrence rate [1]: 22%
survival rate at 60 days [1]: 78%
body weight loss (C57BL/6 mice; C57BL/6 mice): without loss of body weight
severe systemic toxicity (C57BL/6 mice; intravesical, treatment dose): did not induce severe systemic toxicity
signs of a deteriorating general condition (C57BL/6 mice; red skin or reduced food consumption): no signs of a deteriorating general condition

OC[C@H]1OC(O)[C@@H](O)[C@@H](O)[C@@H]1O (stereo partly drawn) [mannose]
Kd (CD206 [21]): ~1000 µM

c1cc(CN2CCCNCCNCCCNCC2)ccc1CN1CCCNCCNCCCNCC1 [plerixafor]
tumor growth inhibition rate, EJ xenograft (EJ xenograft tumor [12]): 32%
recurrence rate [1]: 100%
survival rate at 60 days [1]: 0%
effect on tumor apoptosis, metastasis and intratumoral Tregs [22]: substantially promote tumor apoptosis, reduce tumor metastasis, and selectively decrease intratumoral Tregs

LGASWHRPDK [PepCXCR4]
effect on viability of EJ cells (EJ cells [6]): no substantial impact
effect on viability of RAW264.7 cells (RAW264.7 cells [7]): no substantial impact
phosphorylation of Erk and Akt [11]: did not substantially alter
tumor growth inhibition rate, EJ xenograft (EJ xenograft tumor [12]): 19%
fluorescence signal at the tumor site (orthotopic bladder tumor): evident fluorescence signals
CD4^+ T cells in whole tumor slice [17, 23]: 2.37%
tumor-infiltrating CD8^+ T cells in whole tumor slice ([17]; MB49-Luc, C57BL/6, 500 μM, 100 μl, every other day, five times, saline 3.43%): 4.04%
